Jurkat NFkB inh = inhibitors of induced NF-kB luciferase reporter, primary screen, TCR NF-kB activation inhibitor project, cell-based, luminescence, uHTS. Jurkat, PMA/ionomycin-induced NF-kB luciferase reporter. inhibition, % at 4 µM. 0.53% of 330,000 active. AID 435003, 2010; in the data active means inhibition above about 50%
697 NFkB inh = inhibitors of PMA/ionomycin-induced NF-kB reporter, 697 cells, primary screen, B-cell NF-kB inhibitor project, cell-based, luminescence, uHTS; 0.33% of 330,000 active; 697 B-cell NF-kB luciferase reporter, 16 h; inhibition, % at 4 µM; in the data active means inhibition above about 35%
XBP1 UPR activ = activators of adaptive XBP1 UPR arm, primary screen, cell-based, CHO-XBP1 luciferase reporter, luminescence, uHTS; IRE1-XBP1 UPR activation; percent of tunicamycin response, DMSO as zero; activation, % at 20 µM; 0.33% of 330,000 active;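 active means versus positive control, 20 µM dose yields 30% or more activation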
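Test system: CHO-XBP1 luciferase reporter cells | Buffer or medium: Serum-containing F12 medium, 10% FBS | Schedule: 6 h compound exposure at 37 °C, 5% CO2 | Detection: Steady-Glo luciferase glow luminescence, 10 min after reagent addition | Read-out basis: Activation, % of tunicamycin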
CHOP UPR activ = activators of apoptotic CHOP UPR arm, primary screen, cell-based, CHO-CHOP luciferase reporter, luminescence, uHTS; 0.34% of 330,000 active; UPR activation; percent of tunicamycin response over DMSO baseline; activation, % at 10 µM;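 active means at 10 µM dose, activation of 40% or more, normalized to positive control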
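System: CHO-CHOP luciferase reporter cell line | Buffer or medium: F12 medium containing 10% fetal bovine serum | Doses: One dose, 10 µM in 0.5% DMSO | Times: 6 h compound exposure at 37 °C after overnight seeding | Signal: Luciferase luminescence | Read-out: % activation vs tunicamycin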
CRFBP-R2 block = antagonists of CRF-BP/CRF-R2 complex, primary screen, cell-based, HEK293, calcium dye fluorescence, uHTS | CRF-induced calcium fluorescence | inhibition, % at 11.8 µM | 0.59% of 350,000 active;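 active means inhibition of the ligand-induced calcium signal above about 50% at the single tested concentration, limit read from the data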
697 NFkB conf = PMA/ionomycin-induced NF-kB reporter inhibitors, 697 retest, confirmation, B-cell NF-kB inhibitor project, cell-based, luminescence, single concentration. shares compounds with 697 NFkB inh. 697 B-cell NF-kB luciferase, 16 h. inhibition, % at 4 µM. 35% of 2,000 active. AID 449746, 2010; in the data active means inhibition mostly above about 28%, no sharp cut-off; inactive means mostly below about 22%
Large screens that a line does not name were inactive (follow-up assays come after a bar, where shown). Only some compounds are listed: those with a hit (about 1.8% of all), similar ones and a draw of the others.

Fc1ccc(-c2nnc3ccc(N4CCCC4)nn23)cc1	none
O=C(N/N=C(\CC(=O)c1cccs1)C(F)(F)F)c1ccncc1	none | 697 NFkB conf inactive
Cc1cc2ncc(-c3cccs3)nc2cc1C	none | 697 NFkB conf inactive
O=C(c1ccoc1)N1CCC2(CC1)Oc1ccc(F)cc1C(=O)C21CC(c2ccc(Cl)cc2)=NO1 (centres undefined)	697 NFkB inh 36.4 | 697 NFkB conf inactive
COc1ccccc1Cn1c(=O)c2ccccc2n2c(Sc3ncnc4sccc34)nnc12	697 NFkB inh 35.1 | 697 NFkB conf inactive
CC(C)(C)c1ccc(-c2noc(CCC(=O)NCC3CCCO3)n2)cc1 (centres undefined)	697 NFkB inh 95.9 | 697 NFkB conf 87.5
O=C1c2cccc3cccc(c23)C(=O)N1Nc1ccccc1	none
COCCCNC(=O)COc1ccc(-c2nccc(-c3ccccn3)n2)cc1	697 NFkB inh 53.4 | 697 NFkB conf 62.6
CC/C(=N\NC(=O)c1ccc(N(C)C)cc1)c1ccccc1	none
CC(C)(C)c1ccc(-c2noc(CCC(N)=O)n2)cc1	697 NFkB inh 93.0 | 697 NFkB conf 93.9
O=C(/C=C/Nc1ccccc1F)c1cccs1	none | 697 NFkB conf inactive
COCCNC(=O)c1ccc(CS(=O)(=O)c2cccc(C(F)(F)F)c2)o1	none
COc1ccc(C(=O)Nc2nc3ccccc3s2)cc1	none | 697 NFkB conf inactive
Cc1cc(NC(=O)c2cc(-c3ccco3)on2)no1	697 NFkB inh 37.2 | 697 NFkB conf inactive
O=C(NCCc1ccccc1)[C@@H]1CC=C[C@@H]2CCN(Cc3ccccc3)C(=O)[C@@H]21	none
CCNC(=O)COC(=O)C1CCN(S(=O)(=O)c2ccc3c(c2)OCCO3)CC1	none
Cc1ccccc1NC(=O)CCNS(=O)(=O)c1cccc2nsnc12	none
CCCCn1c(N)c(N(CC(C)C)C(=O)c2ccc(C)c(S(=O)(=O)N3CCCCC3)c2)c(=O)[nH]c1=O	none
CC(Oc1ccc(F)cc1)C(=O)Nc1cccc(S(=O)(=O)N(C)c2ccccc2)c1 (centres undefined)	none (no result: Jurkat NFkB inh, 697 NFkB inh, XBP1 UPR activ, CHOP UPR activ)
Clc1ccc(OCc2cc(-c3ccccc3)no2)c(Cl)c1	none | 697 NFkB conf inactive
CNC(=O)CCc1nc(-c2ccc(C(C)(C)C)cc2)no1	697 NFkB inh 84.3 | 697 NFkB conf 72.2
COc1ccc(C)cc1NC(=O)CCCN1C(=O)C(c2ccccc2)Oc2cccnc21 (centres undefined)	none
Cc1ccc2c(c1)COc1c3ccc(C(=O)N[C@@H](C)CO)cc3nn1-2	none | 697 NFkB conf inactive
O=c1[nH]c(N/N=C/c2ccccc2Br)nnc1-c1ccccc1	none
Nc1ccn(Cc2ccccc2)n1	none
O=C(Nc1cnn(Cc2ccc(F)cc2)c1)c1cc(-c2ccco2)on1	697 NFkB inh 41.1 | 697 NFkB conf inactive
O=C(Nc1nc2ccccc2s1)c1ccc(F)cc1	none | 697 NFkB conf inactive
COc1ccc(-c2noc(CCC(=O)Nc3cccnc3)n2)cc1	none
COc1ccc(-c2noc(CCCC(=O)Nc3ccc(C(N)=O)cc3)n2)cc1	697 NFkB inh 78.0 | 697 NFkB conf 44.7
CNC(=O)COC(=O)c1cccnc1SC	697 NFkB inh 35.3 | 697 NFkB conf inactive
COc1ccc(OCCn2c(C)nc3ccccc32)cc1	none (no result: Jurkat NFkB inh, 697 NFkB inh, XBP1 UPR activ, CHOP UPR activ)
F[B-](F)(F)COCc1ccccc1Br	none (no result: Jurkat NFkB inh, 697 NFkB inh, XBP1 UPR activ, CHOP UPR activ)
Cn1c(=O)[nH]c(=O)c2c1nc(N1CCOCC1)n2CCc1ccccc1	697 NFkB inh 47.1 | 697 NFkB conf inactive
COc1ccc(-c2cc(CCCC(=O)NCCc3cc(OC)ccc3OC)no2)cc1	none
COC(=O)C1=C(C)N(c2ccc(Cl)cc2)/C(=C/c2ccc(O)cc2)C1=O	697 NFkB inh 35.7 | 697 NFkB conf inactive
COc1ccc(NC(=O)[C@@H]2CC=C[C@@H]3CCN(C4CCCCC4)C(=O)[C@@H]32)cc1	697 NFkB inh 35.6 | 697 NFkB conf inactive
O=C(CN1C(=O)C2CC=CCC2C1=O)NCC(=O)Nc1ccc(F)c(F)c1 (centres undefined)	none
CCN1CCN(c2ccc(N3CCN(S(=O)(=O)c4ccc(C)c([N+](=O)[O-])c4)CC3)nn2)CC1	none
CC(=O)NC12CC3CC(C1)CC(C(=O)N1CCN(S(=O)(=O)c4cccc(C(F)(F)F)c4)CC1)(C3)C2	none
COc1ccc(/C=C2\SC(=S)N(CCC(=O)Nc3cccc(O)c3)C2=O)cc1OC	697 NFkB inh 37.1 | 697 NFkB conf inactive
COc1ccc(/C=C2\SC(=S)N(CCC(=O)Nc3ccc(C(=O)O)cc3)C2=O)cc1OC	697 NFkB inh 35.2 | 697 NFkB conf 31.1
CCOC(=O)c1cc(-c2ccccc2)sc1NC(=O)c1ccc(OC)c(OC)c1	none
C[C@@H]1COC(=O)[C@H](Cc2ccc(F)cc2)CC/C=C/C[C@@H](CC(=O)N[C@@H](CO)Cc2ccccc2)C(=O)N1	none
COc1ccc(/C=C2/SC(=S)N(CCCC(=O)Nc3cccc(O)c3)C2=O)cc1	697 NFkB inh 62.5 | 697 NFkB conf 71.4
CC(=O)N1CCc2cc(S(=O)(=O)N3CCOCC3)ccc21	none
Cc1ccc2c(c1)COc1c3ccc(C(=O)NCCO)cc3nn1-2	none | 697 NFkB conf inactive
Cc1cc(CNC(=O)c2cccc(OC3CCN(S(=O)(=O)N(C)C)CC3)c2)on1	none
CCOC(=O)c1cc(CC)sc1N1C(=O)CC(Sc2ncccc2C(=O)O)C1=O (centres undefined)	697 NFkB inh 46.3 | 697 NFkB conf inactive
O=C(NC1CCC(O)CC1)c1ccc(NS(=O)(=O)c2cccc([N+](=O)[O-])c2)cc1 (centres undefined)	none
Cn1c(=O)[nH]c(=O)c2c1nc(N1CCOCC1)n2CCSc1nnnn1-c1ccccc1	697 NFkB inh 38.2 | 697 NFkB conf inactive
CCc1ccc(OCc2nc(-c3ccccn3)no2)c(Br)c1	none | 697 NFkB conf inactive
COc1ccc(C(=O)N/C(=C\c2cccc3ccccc23)C(=O)N2CCN(C)CC2)cc1	none
O=c1c2ccccc2oc2ccc(-c3ccc4cc[nH]c4c3)cc12	none | 697 NFkB conf inactive
CN(CC1CCCO1)S(=O)(=O)c1ccc(C(=O)Nc2nc3cc4c(cc3s2)OCO4)cc1 (centres undefined)	697 NFkB inh 62.2 | 697 NFkB conf 65.3
COc1cccc(CNC(=O)CN2C(=O)COc3ccc(S(=O)(=O)N4CCOCC4)cc32)c1	none
COC(=O)C1=C[C@@H](C(=O)OC)C2C3=C(C(=O)C24CCCCC4)[C@H](C)n2c(=O)n(-c4ccccc4)c(=O)n2[C@@H]3C1 (some centres undefined)	697 NFkB inh 38.1 | 697 NFkB conf inactive
Cc1cccc(NC(=O)CSc2nnc(-c3cc(C)n(-c4ccccc4)c3C)o2)c1C	697 NFkB inh 71.2 | 697 NFkB conf inactive
COc1ccc(NS(=O)(=O)c2ccc(-c3coc(C)n3)cc2)cc1OC	697 NFkB inh 40.5 | 697 NFkB conf 59.5

Bioassay records as filed in PubChem BioAssay.
